Assay results reported in ChEMBL document CHEMBL1133729, “Design, synthesis, and structure-activity relationships of phthalimide-phenylpiperazines: a novel series of potent and selective alpha(1)(a)-adrenergic receptor antagonists” (J Med Chem, 2000).

What was measured:
[1] = target: Alpha-2A adrenergic receptor (Homo sapiens, UniProt P08913); assay: Binding affinity towards recombinant human alpha-2A adrenergic receptor was determined using [3H]MK-912 as radioligand
Procedure, shortened: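 Membranes from CHO cells expressing recombinant human α2a receptor; competition with [3H]MK912, 60 min at 25 °C, in 50 mM Tris-HCl/150 mM NaCl/5 mM EDTA pH 7.4. Nonspecific binding defined with 10 μM WB4101. Filtration, washing, scintillation counting. IC50 by nonlinear regression, Ki via Cheng–Prusoff; mean ± SEM of three independent experiments.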

[2] = target: T1, 5-hydroxytryptamine receptor 7 (Homo sapiens, UniProt P34969); assay: Compound at 1 uM was tested for the inhibition of radioligand [3H]LSD binding to recombinant human 5-hydroxytryptamine 7 receptor
Procedure, shortened: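 Human 5-HT7 expressed in CHO cells; [3H]LSD, 120 min at 37 °C, pH 7.4 Tris-HCl/NaCl/EDTA; 5 μM 5-HT for nonspecific binding. Compound at 1 μM, duplicate determinations of percent inhibition; filtration, scintillation counting.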

[3] = target: Dihydropyridine-sensitive L-type Ca2+ channel (Rattus norvegicus, UniProt P22002+P27732+Q02485); assay: Inhibition of [3H]nitrendipine binding to Dihydropyridine-sensitive L-type [Ca2+] channel in rat cerebral cortex at 1 uM; format: tissue-based; settings: probe [3H]nitrendipine
Procedure, shortened: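 Rat cerebral cortex membranes as source of dihydropyridine-sensitive L-type Ca2+ channels; [3H]nitrendipine, 25 °C for 90 min, pH 7.4 Tris-HCl/NaCl/EDTA; 1 μM nifedipine for nonspecific binding. Percent inhibition at the single compound concentration given in each line; filtration, scintillation counting.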

[4] = species on record: Rattus norvegicus; assay: Displacement of [3H]-idazoxan from imidazoline receptor I-2 of rat cerebral cortex; format: tissue-based; settings: concentration not given here
Procedure, shortened: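 Rat cerebral cortex membranes; [3H]idazoxan at 25 °C for 30 min in 50 mM Tris-HCl, 150 mM NaCl, 5 mM EDTA, pH 7.4; nonspecific binding with 1 μM idazoxan. Filtered, washed three to four times, scintillation counted; duplicate determinations.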

[5] = target: T1, 5-hydroxytryptamine receptor 7; assay: Binding affinity towards recombinant human 5-hydroxytryptamine 7 receptor was determined using [3H]LSD as radioligand
Procedure, shortened: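 Membranes were from CHO cells expressing recombinant human 5-HT7. [3H]LSD binding was run for 120 min at 37 °C in 50 mM Tris-HCl, 150 mM NaCl, 5 mM EDTA, pH 7.4, with nonspecific binding set by 5 μM 5-HT. Filtration and scintillation counting followed. Ki came from IC50 by Cheng–Prusoff, mean ± SEM of three experiments.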

[6] = species on record: Rattus norvegicus; assay: Antagonist dissociation equilibrium constant was tested against rat prosta contraction; format: functional
Procedure, shortened: (§1)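 Isolated Long Evans male rat (275 ± 25 g) abdominal aortic strips (3-4 mm wide) or prostate strips (8-10 mm x 1-2 mm), 2 g resting tension, modified Krebs at 37 °C, 95% O2/5% CO2, pH 7.4, 60 min equilibration; isometric tension.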

[7] = species on record: Rattus norvegicus; assay: Antagonist dissociation equilibrium constant was tested against rat aorta contraction; format: functional; procedure, shortened: as §1
[8] = target: T2, D(2) dopamine receptor (Homo sapiens, UniProt P14416); assay: Binding affinity towards recombinant human Dopamine receptor D2S was determined using [3H]spiperone as radioligand
Procedure, shortened: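 Recombinant human D2S in CHO cell membranes; [3H]spiperone incubated 120 min at 37 °C, buffer 50 mM Tris-HCl, 150 mM NaCl, 5 mM EDTA, pH 7.4; nonspecific with 10 μM haloperidol. Filtered, counted by scintillation. Ki via Cheng–Prusoff from fitted IC50, mean ± SEM of three experiments.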

[9] = target: phenylalkylamine-sensitive L-type Ca2+ channel (Rattus norvegicus, UniProt P22002+P27732+Q02485); assay: Inhibition of [3H]nitrendipine binding to phenylalkylamine-sensitive [Ca2+] L-type channels in rat cerebral cortex at 1 uM; format: tissue-based; settings: probe [3H]nitrendipine
[10] = target: D(3) dopamine receptor (Homo sapiens, UniProt P35462); assay: Binding affinity towards recombinant human Dopamine receptor D3 was determined using [3H]spiperone as radioligand
[11] = target: Alpha-2B adrenergic receptor (Rattus norvegicus, UniProt P19328); assay: Binding affinity towards rat alpha-2B adrenergic receptor was determined using [3H]yohimbine as radioligand
Procedure, shortened: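 Membranes from rat kidney cortex; [3H]yohimbine binding at 25 °C for 30 min in 50 mM Tris-HCl, 150 mM NaCl, 5 mM EDTA, pH 7.4. Nonspecific binding defined with 10 μM phentolamine. Filtration, washes, scintillation counting. IC50 from nonlinear regression, Ki by Cheng–Prusoff, mean ± SEM of three independent experiments.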

[12] = target: Histamine H1 receptor (Cavia porcellus) (UniProt P31389); assay: Compound at 1 uM was tested for the inhibition of radioligand [3H]pyrilamine binding to peripheral histamine H1 receptor in guinea pig lung
[13] = target: T2, D(2) dopamine receptor; assay: Binding affinity towards recombinant human Dopamine receptor D2L was determined using [3H]spiperone as radioligand
Procedure, shortened: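 CHO-expressed human D2L membranes; [3H]spiperone, 25 °C for 120 min, pH 7.4 Tris-HCl/NaCl/EDTA buffer; haloperidol (10 μM) for nonspecific binding. Filtration, scintillation counting. IC50 by nonlinear least squares fitting; Ki by Cheng–Prusoff; mean ± SEM, three independent experiments.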

[14] = target: T3, D(4) dopamine receptor (Homo sapiens) (UniProt P21917); assay: Compound at 1 uM was tested for the inhibition of radioligand [3H]spiperone binding to recombinant human Dopamine receptor D4
T3 sequence (whole entry): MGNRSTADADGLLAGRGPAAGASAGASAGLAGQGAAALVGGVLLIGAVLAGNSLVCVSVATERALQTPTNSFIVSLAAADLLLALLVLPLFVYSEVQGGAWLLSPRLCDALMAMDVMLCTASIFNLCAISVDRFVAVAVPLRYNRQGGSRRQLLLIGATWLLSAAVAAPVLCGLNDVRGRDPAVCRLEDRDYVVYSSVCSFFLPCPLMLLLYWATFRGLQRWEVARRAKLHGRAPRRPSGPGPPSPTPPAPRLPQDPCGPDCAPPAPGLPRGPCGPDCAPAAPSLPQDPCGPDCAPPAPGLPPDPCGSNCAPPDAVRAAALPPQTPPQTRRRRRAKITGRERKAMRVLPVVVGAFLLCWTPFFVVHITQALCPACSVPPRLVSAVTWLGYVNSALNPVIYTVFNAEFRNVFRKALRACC
Procedure, shortened: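 Recombinant human D4.7 in CHO cell membranes; [3H]spiperone for 120 min at 25 °C, pH 7.4 Tris-HCl/NaCl/EDTA; haloperidol (10 μM) for nonspecific binding. Compound at 1 μM, percent inhibition determined in duplicate; filtration, scintillation counting.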

[15] = Ratio of rat aorta KB to rat prostate KB; format: functional
Procedure, shortened: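 Long Evans male rats (275 ± 25 g); aortic and prostate strips at 2 g resting tension in modified Krebs, 37 °C, 95% O2/5% CO2, pH 7.4, isometric recording. Cumulative NE curves (0.001–100 μM), repeated after 5 min with one of three antagonist concentrations. KB = [B]/(CR − 1) from EC50 shifts; value is aorta KB divided by prostate KB.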

[16] = test system: Alpha-1D/Alpha-1A adrenergic receptor (Homo sapiens); assay: Ratio of binding affinity towards Alpha1d to Alpha-1A

T1 sequence (P34969 whole entry): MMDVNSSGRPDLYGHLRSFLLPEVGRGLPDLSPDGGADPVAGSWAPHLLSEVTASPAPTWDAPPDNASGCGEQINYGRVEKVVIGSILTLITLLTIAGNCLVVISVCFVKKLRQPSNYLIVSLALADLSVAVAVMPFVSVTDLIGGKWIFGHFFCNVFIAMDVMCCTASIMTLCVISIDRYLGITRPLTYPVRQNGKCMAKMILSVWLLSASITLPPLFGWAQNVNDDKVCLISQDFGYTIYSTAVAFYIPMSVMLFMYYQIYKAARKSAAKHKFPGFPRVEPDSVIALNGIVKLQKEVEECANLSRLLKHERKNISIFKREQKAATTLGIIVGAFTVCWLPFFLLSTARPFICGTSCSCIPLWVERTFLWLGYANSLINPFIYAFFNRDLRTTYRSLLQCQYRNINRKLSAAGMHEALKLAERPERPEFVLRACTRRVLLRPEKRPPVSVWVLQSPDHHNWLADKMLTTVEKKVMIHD
T2 sequence (P14416 whole entry): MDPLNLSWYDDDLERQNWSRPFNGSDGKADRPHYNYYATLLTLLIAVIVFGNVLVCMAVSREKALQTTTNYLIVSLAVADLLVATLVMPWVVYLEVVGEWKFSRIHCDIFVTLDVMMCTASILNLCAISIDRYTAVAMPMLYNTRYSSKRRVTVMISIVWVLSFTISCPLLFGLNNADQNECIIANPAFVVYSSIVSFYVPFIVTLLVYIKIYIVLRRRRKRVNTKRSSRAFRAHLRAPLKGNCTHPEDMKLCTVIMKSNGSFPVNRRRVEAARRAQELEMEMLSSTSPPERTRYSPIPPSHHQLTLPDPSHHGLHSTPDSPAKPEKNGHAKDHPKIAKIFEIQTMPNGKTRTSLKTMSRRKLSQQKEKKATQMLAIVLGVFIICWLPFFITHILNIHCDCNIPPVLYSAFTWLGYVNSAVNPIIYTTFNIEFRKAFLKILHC
Sequence of Histamine H1 receptor (Cavia porcellus) (P31389 whole entry): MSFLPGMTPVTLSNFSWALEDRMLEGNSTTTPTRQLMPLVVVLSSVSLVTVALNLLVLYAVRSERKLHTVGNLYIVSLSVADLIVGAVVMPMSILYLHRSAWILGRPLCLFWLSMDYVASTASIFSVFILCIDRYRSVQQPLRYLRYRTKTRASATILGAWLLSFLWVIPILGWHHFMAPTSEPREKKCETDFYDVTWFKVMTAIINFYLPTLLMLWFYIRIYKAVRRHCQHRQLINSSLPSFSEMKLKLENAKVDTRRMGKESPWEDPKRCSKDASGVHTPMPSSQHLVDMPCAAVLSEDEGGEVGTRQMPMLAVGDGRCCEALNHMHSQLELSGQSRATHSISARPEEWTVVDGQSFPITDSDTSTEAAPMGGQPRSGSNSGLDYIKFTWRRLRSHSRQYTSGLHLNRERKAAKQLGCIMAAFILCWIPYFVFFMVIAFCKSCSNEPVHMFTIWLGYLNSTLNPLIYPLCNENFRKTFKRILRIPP
Sequence of Alpha-2B adrenergic receptor (P19328 whole entry): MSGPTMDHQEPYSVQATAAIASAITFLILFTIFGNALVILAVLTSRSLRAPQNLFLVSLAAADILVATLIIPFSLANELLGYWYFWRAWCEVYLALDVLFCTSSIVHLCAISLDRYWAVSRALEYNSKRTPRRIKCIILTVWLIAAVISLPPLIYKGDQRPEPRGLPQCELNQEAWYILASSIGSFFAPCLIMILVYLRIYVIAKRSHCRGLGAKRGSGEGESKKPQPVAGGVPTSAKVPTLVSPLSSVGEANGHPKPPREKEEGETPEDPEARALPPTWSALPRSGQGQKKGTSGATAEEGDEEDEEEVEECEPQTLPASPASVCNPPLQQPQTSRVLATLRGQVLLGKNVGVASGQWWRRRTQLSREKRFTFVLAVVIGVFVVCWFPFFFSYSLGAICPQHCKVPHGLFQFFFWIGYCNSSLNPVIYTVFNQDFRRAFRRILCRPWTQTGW
Sequence of D(3) dopamine receptor (P35462 whole entry): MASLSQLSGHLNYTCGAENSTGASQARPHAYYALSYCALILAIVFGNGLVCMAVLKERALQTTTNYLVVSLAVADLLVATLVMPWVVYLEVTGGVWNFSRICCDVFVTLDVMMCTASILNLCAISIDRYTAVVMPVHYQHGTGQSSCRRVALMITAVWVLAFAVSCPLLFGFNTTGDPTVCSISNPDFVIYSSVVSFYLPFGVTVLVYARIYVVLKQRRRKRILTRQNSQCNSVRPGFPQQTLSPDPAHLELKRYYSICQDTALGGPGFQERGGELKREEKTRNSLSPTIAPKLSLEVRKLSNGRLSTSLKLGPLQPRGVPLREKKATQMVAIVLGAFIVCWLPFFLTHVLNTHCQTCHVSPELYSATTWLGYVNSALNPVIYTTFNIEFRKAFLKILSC
Sequence of Alpha-2A adrenergic receptor (P08913 whole entry): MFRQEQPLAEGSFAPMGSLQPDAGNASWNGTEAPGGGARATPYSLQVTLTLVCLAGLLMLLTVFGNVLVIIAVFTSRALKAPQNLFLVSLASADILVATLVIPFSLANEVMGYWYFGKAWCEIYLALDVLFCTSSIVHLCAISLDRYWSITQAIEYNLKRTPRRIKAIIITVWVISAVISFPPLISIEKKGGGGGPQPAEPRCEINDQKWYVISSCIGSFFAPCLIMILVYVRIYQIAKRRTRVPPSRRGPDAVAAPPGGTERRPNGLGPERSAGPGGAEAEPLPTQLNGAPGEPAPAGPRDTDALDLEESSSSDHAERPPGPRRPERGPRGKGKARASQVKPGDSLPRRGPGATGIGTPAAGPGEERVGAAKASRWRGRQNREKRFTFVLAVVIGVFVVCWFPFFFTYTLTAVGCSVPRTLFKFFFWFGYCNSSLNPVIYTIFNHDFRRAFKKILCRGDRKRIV

| Compound | Ki [1] [nM] | inhibition [2] [%] | inhibition at 1 µM [3] [%] | inhibition [4] [%] | Ki [5] [nM] | pKB [6] | pKB [7] | Ki [8] [nM] | inhibition at 1 µM [9] [%] | Ki [10] [nM] | Ki [11] [nM] | inhibition [12] [%] | Ki [13] [nM] | inhibition [14] [%] | Ratio [15] | Ratio [16] |
| --- | --- | --- | --- | --- | --- | --- | --- | --- | --- | --- | --- | --- | --- | --- | --- | --- |
| CCOc1ccccc1OCCN[C@H](C)Cc1ccc(OC)c(S(N)(=O)=O)c1 [TAMSULOSIN] | 63 | 74 | 22 | 64 | 84 | 9.33 | 10.76 | 78 | 20 | 0.28 | 80 | 7 | 13 | – | – | – |
| Cc1ccc(N2C(=O)c3ccc(C(=O)NC[C@H](O)CN4CCN(c5ccccc5OC(C)C)CC4)cc3C2=O)cc1 | – | 90 | – | – | – | 6.78 | 5.9 | – | – | – | – | – | – | 50 | 7.6 | – |
| COc1ccc(N2C(=O)c3ccc(C(=O)NCCCN4CCN(c5ccccc5OC(C)C)CC4)cc3C2=O)cc1 | – | 92 | – | – | – | – | – | – | – | – | – | – | – | – | – | – |
| Cc1ccc(N2C(=O)c3ccc(C(=O)NCCCN4CCN(c5ccccc5OC(C)C)CC4)cc3C2=O)cc1 | – | 95 | 53 | – | – | – | – | – | 69 | – | – | – | – | – | – | 231 |
| CC(C)Oc1ccccc1N1CCN(CCCNC(=O)c2ccc3c(c2)C(=O)N(c2cccc(F)c2)C3=O)CC1 | – | 92 | 76 | 66 | – | – | – | – | 72 | – | – | 75 | – | – | – | – |
| CC(C)Oc1ccccc1N1CCN(C[C@@H](O)CNC(=O)c2ccc3c(c2)C(=O)N(c2cccc(F)c2)C3=O)CC1 | – | 95 | 67 | – | – | 7.81 | 6.47 | – | 81 | – | – | 69 | – | – | 22.6 | – |
| CC(C)Oc1ccccc1N1CCN(C[C@@H](O)CNC(=O)c2ccc3c(c2)C(=O)N(c2ccc(N(C)C)cc2)C3=O)CC1 | – | 95 | – | – | 10 | 7.39 | 5.84 | 25 | 57 | 62 | 169 | – | 23 | – | 35.2 | – |
